Source: paper PMC11027041 (RSC Advances, 2024)

Assays:
HDAC2 = HDAC2 (Homo sapiens, UniProt Q92769); experiment: In vitro HDAC enzyme assay; format: biochemical
HDAC4 = HDAC4 (Homo sapiens, UniProt P56524); experiment: In vitro HDAC enzyme assay; format: biochemical
HDAC8 = HDAC8 (Homo sapiens, UniProt Q9BY41); experiment: In vitro HDAC enzyme assay; format: biochemical
HDAC9 = HDAC9 (Homo sapiens, UniProt Q9UKV0); experiment: In vitro HDAC enzyme assay; format: biochemical
[1] = test system: normal bone marrow cells HS-5; experiment: Cell viability assay; format: cell-based; settings: 72 h, read-out: Antiproliferative IC50 HS-5
Method in brief: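 Cells grown in IMDM with 20% FBS, 100 U per mL penicillin and 100 μg per mL streptomycin, then plated in 96-well format. Test compound exposure was 72 h. Alamar blue solution (1 mM, as added) was then applied for a further 5–6 h, and […] was read at 530/590 nm. Data were normalized to vehicle, as means of three independent measurements (standard errors <20%), and IC50 was calculated.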

HL60 = experiment: NCI-60 antiproliferative screening; format: cell-based; settings: Homo sapiens, HL-60, read-out: percent inhibition
MOLT-4 = experiment: NCI-60 antiproliferative screening; format: cell-based; settings: Homo sapiens, MOLT-4, read-out: percent inhibition
RPMI-8226 = experiment: NCI-60 antiproliferative screening; format: cell-based; settings: Homo sapiens, RPMI-8226, read-out: percent inhibition
EKVX = experiment: NCI-60 antiproliferative screening; format: cell-based; settings: Homo sapiens, read-out: percent inhibition
HCT-116 = experiment: NCI-60 antiproliferative screening; format: cell-based; settings: Homo sapiens, HCT-116, read-out: percent inhibition
HCT-15 = experiment: NCI-60 antiproliferative screening; format: cell-based; settings: Homo sapiens, HCT-15, read-out: percent inhibition
HT29 = experiment: NCI-60 antiproliferative screening; format: cell-based; settings: Homo sapiens, HT-29, read-out: percent inhibition
SW-620 = experiment: NCI-60 antiproliferative screening; format: cell-based; settings: Homo sapiens, SW-620, read-out: percent inhibition
SF-539 = experiment: NCI-60 antiproliferative screening; format: cell-based; settings: Homo sapiens, SF-539, read-out: percent inhibition
SNB-19 = experiment: NCI-60 antiproliferative screening; format: cell-based; settings: Homo sapiens, SNB-19, read-out: percent inhibition
SK-MEL-2 = experiment: NCI-60 antiproliferative screening; format: cell-based; settings: Homo sapiens, SK-MEL-2, read-out: percent inhibition
SK-MEL-5 = experiment: NCI-60 antiproliferative screening; format: cell-based; settings: Homo sapiens, SK-MEL-5, read-out: percent inhibition
UACC-62 = experiment: NCI-60 antiproliferative screening; format: cell-based; settings: Homo sapiens, UACC-62, read-out: percent inhibition
OVCAR-3 = experiment: NCI-60 antiproliferative screening; format: cell-based; settings: Homo sapiens, OVCAR-3, read-out: percent inhibition
OVCAR-4 = experiment: NCI-60 antiproliferative screening; format: cell-based; settings: Homo sapiens, OVCAR-4, read-out: percent inhibition
SK-OV-3 = experiment: NCI-60 antiproliferative screening; format: cell-based; settings: Homo sapiens, SK-OV-3, read-out: percent inhibition
786-0 = experiment: NCI-60 antiproliferative screening; format: cell-based; settings: Homo sapiens, 786-0, read-out: percent inhibition
A498 = experiment: NCI-60 antiproliferative screening; format: cell-based; settings: Homo sapiens, A498, read-out: percent inhibition
CAKI-1 = experiment: NCI-60 antiproliferative screening; format: cell-based; settings: Homo sapiens, CAKI-1, read-out: percent inhibition
SN12C = experiment: NCI-60 antiproliferative screening; format: cell-based; settings: Homo sapiens, read-out: percent inhibition
TK-10 = experiment: NCI-60 antiproliferative screening; format: cell-based; settings: Homo sapiens, TK-10, read-out: percent inhibition
MDA-MB-231/ATCC = experiment: NCI-60 antiproliferative screening; format: cell-based; settings: Homo sapiens, MDA-MB-231, read-out: percent inhibition
HS 578T = experiment: NCI-60 antiproliferative screening; format: cell-based; settings: Homo sapiens, read-out: percent inhibition
T-47D = experiment: NCI-60 antiproliferative screening; format: cell-based; settings: Homo sapiens, T47D, read-out: percent inhibition
[2] = test system: fifty-nine cancer cell lines; experiment: NCI-60 antiproliferative screening, panel summary; format: cell-based; settings: read-out: percent inhibition of 55 cell lines

Sequence of HDAC4 (P56524 whole entry): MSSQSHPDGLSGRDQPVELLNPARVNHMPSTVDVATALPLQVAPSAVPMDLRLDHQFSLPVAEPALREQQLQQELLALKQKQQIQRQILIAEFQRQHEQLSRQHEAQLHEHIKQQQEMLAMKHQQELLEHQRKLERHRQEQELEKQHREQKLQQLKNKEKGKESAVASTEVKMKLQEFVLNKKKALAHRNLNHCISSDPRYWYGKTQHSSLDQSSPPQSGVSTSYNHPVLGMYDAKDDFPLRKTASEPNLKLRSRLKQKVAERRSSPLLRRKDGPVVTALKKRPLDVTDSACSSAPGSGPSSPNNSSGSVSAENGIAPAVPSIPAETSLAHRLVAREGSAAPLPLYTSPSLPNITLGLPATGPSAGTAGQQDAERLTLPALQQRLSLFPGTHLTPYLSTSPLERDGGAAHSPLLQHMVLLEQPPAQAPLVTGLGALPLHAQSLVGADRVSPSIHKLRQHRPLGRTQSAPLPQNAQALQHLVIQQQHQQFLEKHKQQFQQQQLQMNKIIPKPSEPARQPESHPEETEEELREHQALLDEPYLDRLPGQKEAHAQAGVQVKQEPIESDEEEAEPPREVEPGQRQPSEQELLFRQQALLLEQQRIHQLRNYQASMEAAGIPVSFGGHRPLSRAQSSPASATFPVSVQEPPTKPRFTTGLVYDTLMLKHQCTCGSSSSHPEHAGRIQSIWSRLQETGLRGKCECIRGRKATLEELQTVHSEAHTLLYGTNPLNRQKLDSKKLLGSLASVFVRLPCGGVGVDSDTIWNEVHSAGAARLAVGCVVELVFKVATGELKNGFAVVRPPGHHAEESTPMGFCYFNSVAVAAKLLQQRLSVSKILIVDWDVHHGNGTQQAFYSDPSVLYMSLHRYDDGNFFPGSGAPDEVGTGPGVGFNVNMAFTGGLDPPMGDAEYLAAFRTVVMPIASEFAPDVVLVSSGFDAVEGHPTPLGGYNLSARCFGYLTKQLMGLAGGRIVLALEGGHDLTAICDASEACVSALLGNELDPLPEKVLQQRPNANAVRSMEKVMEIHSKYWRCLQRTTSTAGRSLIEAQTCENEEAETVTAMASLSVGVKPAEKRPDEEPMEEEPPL
Sequence of HDAC8 (Q9BY41 whole entry): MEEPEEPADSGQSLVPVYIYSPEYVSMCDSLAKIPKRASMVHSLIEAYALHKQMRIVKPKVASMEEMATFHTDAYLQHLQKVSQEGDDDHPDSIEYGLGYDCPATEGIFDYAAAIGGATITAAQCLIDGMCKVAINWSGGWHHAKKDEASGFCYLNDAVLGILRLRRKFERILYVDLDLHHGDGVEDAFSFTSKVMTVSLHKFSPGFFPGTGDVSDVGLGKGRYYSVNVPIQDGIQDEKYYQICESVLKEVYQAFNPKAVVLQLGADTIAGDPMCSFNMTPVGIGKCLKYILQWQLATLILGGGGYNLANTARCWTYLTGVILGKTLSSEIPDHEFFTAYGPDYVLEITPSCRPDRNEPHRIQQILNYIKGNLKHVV
Sequence of HDAC9 (Q9UKV0 whole entry): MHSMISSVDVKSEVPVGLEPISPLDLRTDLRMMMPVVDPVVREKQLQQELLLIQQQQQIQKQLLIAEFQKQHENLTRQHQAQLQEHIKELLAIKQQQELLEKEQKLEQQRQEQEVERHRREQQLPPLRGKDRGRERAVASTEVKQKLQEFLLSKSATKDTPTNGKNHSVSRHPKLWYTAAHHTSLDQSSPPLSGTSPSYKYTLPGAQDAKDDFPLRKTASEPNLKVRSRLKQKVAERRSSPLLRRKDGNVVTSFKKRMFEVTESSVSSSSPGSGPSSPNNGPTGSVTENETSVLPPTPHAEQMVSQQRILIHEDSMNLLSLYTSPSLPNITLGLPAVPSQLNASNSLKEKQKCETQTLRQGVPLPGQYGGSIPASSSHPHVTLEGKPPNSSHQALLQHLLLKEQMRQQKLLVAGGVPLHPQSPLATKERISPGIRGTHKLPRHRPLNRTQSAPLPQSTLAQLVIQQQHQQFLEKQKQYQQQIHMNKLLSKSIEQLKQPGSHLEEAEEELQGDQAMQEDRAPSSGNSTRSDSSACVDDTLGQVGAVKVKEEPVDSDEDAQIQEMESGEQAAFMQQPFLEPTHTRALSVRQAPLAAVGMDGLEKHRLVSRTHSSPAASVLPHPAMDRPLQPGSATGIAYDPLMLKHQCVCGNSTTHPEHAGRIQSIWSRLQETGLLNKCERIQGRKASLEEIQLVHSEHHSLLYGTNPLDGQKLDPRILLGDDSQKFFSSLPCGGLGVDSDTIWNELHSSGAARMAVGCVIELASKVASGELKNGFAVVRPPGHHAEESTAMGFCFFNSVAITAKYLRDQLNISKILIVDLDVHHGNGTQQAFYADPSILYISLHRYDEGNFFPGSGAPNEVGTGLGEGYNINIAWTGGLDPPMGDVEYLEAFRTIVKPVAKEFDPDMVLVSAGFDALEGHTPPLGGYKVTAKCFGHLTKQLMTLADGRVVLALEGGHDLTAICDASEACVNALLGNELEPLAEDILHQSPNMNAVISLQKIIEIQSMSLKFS
Sequence of HDAC2 (Q92769 whole entry): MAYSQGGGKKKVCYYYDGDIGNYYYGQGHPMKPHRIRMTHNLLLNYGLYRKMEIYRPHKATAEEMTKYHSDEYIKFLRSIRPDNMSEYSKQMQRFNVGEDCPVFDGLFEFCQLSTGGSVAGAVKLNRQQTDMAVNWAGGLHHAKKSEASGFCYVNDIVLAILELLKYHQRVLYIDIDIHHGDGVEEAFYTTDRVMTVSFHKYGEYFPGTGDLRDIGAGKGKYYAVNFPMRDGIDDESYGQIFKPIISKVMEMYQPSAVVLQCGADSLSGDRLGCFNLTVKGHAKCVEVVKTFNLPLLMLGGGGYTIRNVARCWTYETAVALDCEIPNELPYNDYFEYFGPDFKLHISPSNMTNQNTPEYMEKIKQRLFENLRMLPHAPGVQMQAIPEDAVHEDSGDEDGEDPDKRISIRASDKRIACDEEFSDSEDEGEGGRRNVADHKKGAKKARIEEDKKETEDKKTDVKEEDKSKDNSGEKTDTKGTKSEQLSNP

For `COc1ccc(CN2[C@@H](C(=O)NCCCCCCC(=O)NO)Cc3c([nH]c4ccccc34)[C@@H]2C2CC2)cc1` [Compound 13d, (1S,3R)-1-Cyclopropyl-N-(7-(hydroxyamino)-7-oxoheptyl)-2-(4-methoxybenzyl)-2,3,4,9-tetrahydro-1H-pyrido[3,4-b]indole-3-carboxamide], the IC50 (HDAC2) was 0.0235 ± 0.00103 µM, the IC50 (HDAC4) was over 50 µM and the “activity for HDAC4 (in words)” value (HDAC4) was “no activity”. For the same compound, the IC50 (HDAC8) was over 50 µM, the “activity for HDAC8 (in words)” value (HDAC8) was “no activity” and the IC50 (HDAC9) was over 50 µM. The “activity for HDAC9 (in words)” value (HDAC9) was “no activity”, the IC50 [1] was over 50 µM and the inhibition at 10 µM (HL60) was 96.6%. It also gave an inhibition at 10 µM (MOLT-4) of 87.8%, an inhibition at 10 µM (RPMI-8226) of 84.3% and an inhibition at 10 µM (EKVX) of 83.2%. It also gave an inhibition at 10 µM (HCT-116) of 97.9%, an inhibition at 10 µM (HCT-15) of 91.2% and an inhibition at 10 µM (HT29) of 93.7%. For the same compound, the inhibition at 10 µM (SW-620) was 100%, the inhibition at 10 µM (SF-539) was 97.1% and the inhibition at 10 µM (SNB-19) was 93.3%. For the same compound, the inhibition at 10 µM (SK-MEL-2) was 100%, the inhibition at 10 µM (SK-MEL-5) was 100% and the inhibition at 10 µM (UACC-62) was 100%. The inhibition at 10 µM (OVCAR-3) was 96.8%, the inhibition at 10 µM (OVCAR-4) was 59.4% and the inhibition at 10 µM (SK-OV-3) was 100%. The inhibition at 10 µM (786-0) was 82.7%, the inhibition at 10 µM (A498) was 100% and the inhibition at 10 µM (CAKI-1) was 96%. The inhibition at 10 µM (SN12C) was 92.2%, the inhibition at 10 µM (TK-10) was 100% and the inhibition at 10 µM (MDA-MB-231/ATCC) was 100%. For the same compound, the inhibition at 10 µM (HS 578T) was 100%, the inhibition at 10 µM (T-47D) was 100% and the inhibition at 10 µM [2] was over 80%.
